Measured values from ChEMBL document CHEMBL1124929, “Indolo[2,1-a]isoquinolines. Syntheses, steroid hormone receptor binding affinities, and cytostatic activity” (1990).

Experiments:
[1] = target: T1, Androgen Receptor (Bos taurus) (UniProt Q5EM59); assay: Relative binding affinity(RBA) for 50% displacement of [3H]mibolerone from Androgen receptor compared to testorone
T1 sequence (whole entry): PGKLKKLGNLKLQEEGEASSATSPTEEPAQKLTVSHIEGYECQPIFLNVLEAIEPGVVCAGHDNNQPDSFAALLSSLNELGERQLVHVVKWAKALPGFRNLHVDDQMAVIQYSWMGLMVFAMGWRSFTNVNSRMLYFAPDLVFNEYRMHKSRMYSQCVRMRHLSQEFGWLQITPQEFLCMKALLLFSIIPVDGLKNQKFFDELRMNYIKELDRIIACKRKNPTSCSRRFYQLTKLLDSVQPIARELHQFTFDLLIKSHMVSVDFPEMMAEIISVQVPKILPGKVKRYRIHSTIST
Outline: (§1)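 Receptor source was calf uterine cytosol (105000g supernatant, 3 mg/mL protein in assay). Buffers were Tris/EDTA pH 7.4, with NaN₃ for ER, molybdate/glycerol for AR, and sucrose for PR. Tracers were 1 nM [³H]estradiol, [³H]mibolerone or [³H]Org 2058. Incubation was at 0–4 °C for 16 h (ER) or 2 h (AR, PR), with 4–6 competitor concentrations. Nonspecific binding used 2 µM of the unlabeled hormone. Separation was by dextran-coated charcoal. RBA is the ratio of IC50 values for hormone and compound ×100, mean of two triplicate experiments.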

[2] = target: Estrogen receptor (Bos taurus) (UniProt Q9XSB5+P49884); assay: Relative binding affinity(RBA) for 50% displacement of [3H]-estradiol from Estrogen receptor compared to 17-beta-estradiol; format: protein assay; outline: as §1
MDA-MB-231 [3] = assay: Cytostatic effect on hormone-independent MDA-MB 231 human breast cancer cell proliferation at 1x10E-5 M; format: functional
Outline: (§2)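 Cells were plated at about 2 × 10⁴ per well in six-well dishes. MCF-7 cells were grown in modified improved MEM with 5% NCS, switched to charcoal-treated NCS two weeks before the test, and exposed for 5 days with a re-dose on day 4. MDA-MB 231 cells were grown in McCoy 5a with 10% NCS and exposed for 2 days. Compounds were given 1 day after plating in 0.1% DMSO, with DMSO-matched controls. Read-out was cell number as % T/C, mean of three experiments with six dishes.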

MDA-MB-231 [4] = assay: Effect on [3H]thymidine incorporation into MDA-MB 231 human breast cancer cells at 1x10E-5 M; format: functional
Outline: (§3)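 Cells were seeded at ~2 × 10⁴ per well, treated from the next day in 0.1% DMSO, with DMSO controls. MCF-7 cells were held in charcoal-stripped NCS for 2 weeks, treated for 5 days and re-dosed on day 4. MDA-MB 231 cells were grown in McCoy 5a/10% NCS and treated for 2 days. At the end, 1 µCi [³H]thymidine per well was added for 2 h. Result is % T/C, mean of three experiments × six dishes.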

MDA-MB-231 [5] = assay: Effect on [3H]-thymidine incorporation into MDA-MB 231 human breast cancer cells at 1x10E-6M; format: functional; outline: as §3
MDA-MB-231 [6] = assay: Cytostatic effect on hormone-independent MDA-MB 231 human breast cancer cell proliferation at5x10E-6M; format: functional; outline: as §2
MDA-MB-231 [7] = assay: Effect on [3H]thymidine incorporation into MDA-MB 231 human breast cancer cells at 5x10E-6M; format: functional; outline: as §3
MCF7 [8] = assay: Effect on hormone-dependent MCF-7 human breast cancer cell proliferation at 1x10E-5 M; format: functional; outline: as §2
MCF7 [9] = assay: Effect on [3H]thymidine incorporation into MCF-7 human breast cancer cells at 1x10E-5 M; format: functional; outline: as §3
MCF7 [10] = assay: Effect on [3H]thymidine incorporation into MCF-7 human breast cancer cells at 1x10E-6M; format: functional; outline: as §3
[11] = target: T2, Estrogen receptor (Mus musculus) (UniProt O08537+P19785); assay: (§4) Estrogenic activity in uterotrophic assay in immature mice at 2 ug subcutaneous dose; format: functional
T2 sequence (O08537 whole entry, looked up): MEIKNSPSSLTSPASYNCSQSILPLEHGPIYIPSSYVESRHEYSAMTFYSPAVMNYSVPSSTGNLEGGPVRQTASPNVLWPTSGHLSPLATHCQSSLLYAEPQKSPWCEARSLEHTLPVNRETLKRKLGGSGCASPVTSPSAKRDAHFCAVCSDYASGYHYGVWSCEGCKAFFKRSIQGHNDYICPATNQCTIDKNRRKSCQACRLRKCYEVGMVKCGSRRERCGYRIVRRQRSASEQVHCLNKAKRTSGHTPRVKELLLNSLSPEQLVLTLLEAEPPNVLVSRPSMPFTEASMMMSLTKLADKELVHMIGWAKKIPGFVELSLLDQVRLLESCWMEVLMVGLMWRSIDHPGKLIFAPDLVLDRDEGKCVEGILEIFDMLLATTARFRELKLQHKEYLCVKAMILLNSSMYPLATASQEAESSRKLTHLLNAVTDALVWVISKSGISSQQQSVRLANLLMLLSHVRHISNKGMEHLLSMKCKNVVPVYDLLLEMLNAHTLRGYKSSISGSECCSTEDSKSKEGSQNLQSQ
T2 sequence (P19785 whole entry, looked up): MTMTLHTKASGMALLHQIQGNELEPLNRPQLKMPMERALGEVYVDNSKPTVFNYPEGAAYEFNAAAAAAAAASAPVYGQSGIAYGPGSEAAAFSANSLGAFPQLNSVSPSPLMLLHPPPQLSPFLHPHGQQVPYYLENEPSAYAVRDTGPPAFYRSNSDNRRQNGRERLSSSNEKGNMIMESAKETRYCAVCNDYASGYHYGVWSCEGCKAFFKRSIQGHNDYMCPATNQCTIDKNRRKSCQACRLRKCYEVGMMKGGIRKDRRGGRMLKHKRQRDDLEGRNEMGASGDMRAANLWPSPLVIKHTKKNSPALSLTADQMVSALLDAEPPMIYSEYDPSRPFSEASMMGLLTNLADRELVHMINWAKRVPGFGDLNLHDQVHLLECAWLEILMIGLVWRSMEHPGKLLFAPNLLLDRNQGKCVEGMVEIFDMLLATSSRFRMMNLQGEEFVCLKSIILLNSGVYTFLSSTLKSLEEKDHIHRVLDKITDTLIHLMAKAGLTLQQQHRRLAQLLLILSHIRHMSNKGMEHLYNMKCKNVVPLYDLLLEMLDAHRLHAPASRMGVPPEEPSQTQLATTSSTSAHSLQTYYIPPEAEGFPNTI
Outline: (§5)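 Immature female NMRI mice, 20 days old, in groups of 6-10, were dosed sc once daily for three consecutive days. Compounds were given in PEG/0.9% saline 1:1; vehicle controls were included. Animals were killed 24 h after the last dose. Uteri were fixed in Bouin solution and the effect was taken as uterine dry weight (mg)/body weight (g) ×100, given as mean ± SD.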

[12] = target: T2, Estrogen receptor (Mus musculus); assay: (§6) Estrogenic activity in uterotrophic assay in immature mice at 50.0 ug subcutaneous dose; format: functional; outline: as §5
[13] = target: T2, Estrogen receptor (Mus musculus); assay: (§7) Estrogenic activity in uterotrophic assay in immature mice at 10.0 ug subcutaneous dose; format: functional; outline: as §5
[14] = target: T2, Estrogen receptor (Mus musculus); assay: as §4; format: functional; outline: as §5; remark: listed apart in the source
[15] = target: T2, Estrogen receptor (Mus musculus); assay: (§8) Estrogenic activity in uterotrophic assay in immature mice at 250 ug subcutaneous dose; format: functional; outline: as §5
[16] = target: T2, Estrogen receptor (Mus musculus); assay: as §6; format: functional; outline: as §5; remark: listed apart in the source
[17] = target: T2, Estrogen receptor (Mus musculus); assay: as §8; format: functional; outline: as §5; remark: listed apart in the source
[18] = target: T2, Estrogen receptor (Mus musculus); assay: as §7; format: functional; outline: as §5; remark: listed apart in the source
[19] = target: T2, Estrogen receptor (Mus musculus); assay: Inhibition of 0.4 ug estrone-stimulated uterine growth in mice at 2 ug subcutaneous dose; format: functional
Outline: (§9)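 Immature 20-day-old female NMRI mice received sc injections on three consecutive days. Each injection held 0.4 µg estrone plus the compound in PEG/saline 1:1. […] Significance was tested by Mann-Whitney U test.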

Bos taurus = species on record: Bos taurus; assay: Relative binding affinity(RBA) as ratio of progesterone and compound required to displace [3H]-org 2058 binding to Progesterone receptor by 50%; outline: as §1
[20] = target: T3, Androgen receptor (Mus musculus) (UniProt P19091); assay: Relative effect on seminal vesicle weight in adult and castrated mice at 1000 ug dose; format: functional, tissue-based
T3 sequence (whole entry): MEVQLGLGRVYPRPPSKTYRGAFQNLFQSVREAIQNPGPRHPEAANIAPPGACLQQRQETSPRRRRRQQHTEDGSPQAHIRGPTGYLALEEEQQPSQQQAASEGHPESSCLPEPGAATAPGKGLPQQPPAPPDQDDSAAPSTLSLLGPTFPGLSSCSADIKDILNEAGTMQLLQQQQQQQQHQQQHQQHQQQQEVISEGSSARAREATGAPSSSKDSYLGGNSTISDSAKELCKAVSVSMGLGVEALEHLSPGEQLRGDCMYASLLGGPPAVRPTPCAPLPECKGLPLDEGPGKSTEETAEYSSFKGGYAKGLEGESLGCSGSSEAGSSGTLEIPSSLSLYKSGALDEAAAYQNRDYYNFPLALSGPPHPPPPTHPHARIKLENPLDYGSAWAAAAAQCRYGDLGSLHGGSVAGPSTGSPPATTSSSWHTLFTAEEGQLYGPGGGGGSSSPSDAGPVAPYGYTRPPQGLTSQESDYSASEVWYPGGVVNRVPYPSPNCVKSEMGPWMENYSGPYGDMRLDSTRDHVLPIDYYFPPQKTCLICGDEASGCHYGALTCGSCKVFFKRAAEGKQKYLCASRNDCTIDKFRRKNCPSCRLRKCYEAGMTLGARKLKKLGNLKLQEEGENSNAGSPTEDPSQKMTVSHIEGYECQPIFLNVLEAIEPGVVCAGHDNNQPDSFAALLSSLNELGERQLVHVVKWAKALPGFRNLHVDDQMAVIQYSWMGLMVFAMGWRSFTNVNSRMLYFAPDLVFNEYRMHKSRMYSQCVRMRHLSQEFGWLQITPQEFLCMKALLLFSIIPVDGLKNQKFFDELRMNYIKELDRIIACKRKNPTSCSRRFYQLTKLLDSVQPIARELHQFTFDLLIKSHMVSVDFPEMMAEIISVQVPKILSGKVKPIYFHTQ
Outline: (§10)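 Adult male mice, 23–25 g, six per group, were used intact or castrated via the scrotal route under ether 5 days before the test. Castrates received 0.3 mg testosterone propionate daily. Compounds were injected daily in olive oil for nine days. Seminal vesicles were taken 24 h later, fixed in Bouin solution, dried overnight at 100 °C and weighed. Result is organ mg/body g ×100; % inhibition = [1 − treated/control] × 100.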

[21] = target: T3, Androgen receptor (Mus musculus); assay: Relative effect on seminal vesicle weight in adult and castrated mice at 100 ug dose; format: functional, tissue-based; outline: as §10
[22] = target: T3, Androgen receptor (Mus musculus); assay: Relative effect on seminal vesicle weight in adult and castrated mice at 10 ug dose; format: functional, tissue-based; outline: as §10
MDA-MB-231 [23] = assay: Cytostatic effect on hormone-independent MDA-MB 231 human breast cancer cell proliferation at 1x10E-6M; format: functional; outline: as §2
[24] = target: T3, Androgen receptor (Mus musculus); assay: Inhibition of seminal vesicle weight in intact mice at 100 ug
[25] = target: T3, Androgen receptor (Mus musculus); assay: Inhibition of seminal vesicle weight in intact mice at 10.0 ug
[26] = target: T3, Androgen receptor (Mus musculus); assay: as above; remark: listed apart in the source
MCF7 [27] = assay: Effect on hormone-dependent MCF-7 human breast cancer cell proliferation at 1x10E-6M; format: functional; outline: as §2
[28] = target: T2, Estrogen receptor (Mus musculus); assay: (§11) Estrogenic activity in uterotrophic assay in immature mice at 125 ug subcutaneous dose; format: functional; outline: as §5
[29] = target: T2, Estrogen receptor (Mus musculus); assay: (§12) Estrogenic activity in uterotrophic assay in immature mice at 40.0 ug subcutaneous dose; format: functional; outline: as §5
[30] = target: T2, Estrogen receptor (Mus musculus); assay: as §12; format: functional; outline: as §5; remark: listed apart in the source
[31] = target: T2, Estrogen receptor (Mus musculus); assay: as §11; format: functional; outline: as §5; remark: listed apart in the source
[32] = target: T2, Estrogen receptor (Mus musculus); assay: Inhibition of 0.4 ug estrone-stimulated uterine growth in mice at 40.0 ug subcutaneous dose; format: functional; outline: as §9
[33] = target: T2, Estrogen receptor (Mus musculus); assay: Inhibition of 0.4 ug estrone-stimulated uterine growth in mice at 125 ug subcutaneous dose; format: functional; outline: as §9

Structure (SMILES): CC(=O)Oc1ccc2c(c1)CC(C)n1c-2cc2cc(OC(C)=O)ccc21 (stereo unspecified)
- RBA [1]: 0.2
- RBA [2]: 12
- T/C (MDA-MB-231 [3]): 5%
- T/C (MDA-MB-231 [4]): 5%
- T/C (MDA-MB-231 [5]): 65%
- T/C (MDA-MB-231 [6]): 10%
- T/C (MDA-MB-231 [7]): 10%
- T/C (MCF7 [8]): 7%
- T/C (MCF7 [9]): 2%
- T/C (MCF7 [10]): 36%
- Effect [11]: 21.2
- Effect [12]: 53.3
- Effect [13]: 56
- Effect [14]: 52.6
- Effect [15]: 61.1
- Effect [16]: 61.2
- Effect [17]: 72.2
- Effect [18]: 26.3
- inhibition [19]: -8%
- RBA (Bos taurus): 0.01
- Relative seminal vesicle weight [20]: 45.2
- Relative seminal vesicle weight [21]: 145
- Relative seminal vesicle weight [22]: 195
- T/C (MDA-MB-231 [23]): 78%
- inhibition [24]: 27%
- inhibition [25]: 1%
- inhibition [26]: 1%

Structure (SMILES): CCC1Cc2cc(OC(C)=O)ccc2-c2c(C=O)c3cc(OC(C)=O)ccc3n21 (stereo unspecified)
- RBA [1]: 0.03
- RBA [2]: 4.6
- T/C (MDA-MB-231 [3]): 14%
- T/C (MDA-MB-231 [4]): 7%
- T/C (MCF7 [8]): 13%
- T/C (MCF7 [9]): 3%
- T/C (MCF7 [27]): 55%
- T/C (MCF7 [10]): 41%
- Effect [28]: 54.7
- Effect [11]: 14.5
- Effect [29]: 38.2
- Effect [14]: 48.2
- Effect [30]: 54.7
- Effect [31]: 56
- inhibition [32]: 2.6%
- inhibition [33]: 2.7%
- inhibition [19]: 19.6%
- RBA (Bos taurus): < 0.01
- T/C (MDA-MB-231 [23]): 75%
